Laboratory results reported in ChEMBL document CHEMBL4715736, “Identification of anticancer agents based on the thieno[2,3-b]pyridine and 1H-pyrazole molecular scaffolds” (2016).

Tests used:
Format in all cases: functional
U-251 [1] = test: Growth inhibition of human U-251 cells incubated for 48 hrs by sulforhodamine B assay
Outline: (§1)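 NCI DTP 60-line human tumour panel. Dose-response curves were run only for ligands active in the initial 10 µM screen. GI50 (concentration giving 50% of maximal inhibition of proliferation) and TGI (concentration giving total growth inhibition) were derived from these curves.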

A549 [2] = test: Growth inhibition of human A549/ATCC cells assessed as cell growth at 100 uM incubated for 48 hrs by sulforhodamine B assay relative to control; settings: read-out: Activity
Outline: (§2)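 NCI Developmental Therapeutics Program NCI60 panel. Compounds that were active in the 10 µM one-dose screen went on to dose–response testing. Growth at each concentration is expressed relative to untreated control (100%). GI50 (concentration giving 50% of maximal inhibition of proliferation) and TGI (concentration giving total growth inhibition) were derived from the curves.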

SR [3] = test: Growth inhibition of human SR cells incubated for 48 hrs by sulforhodamine B assay; outline: as §1
MOLT-4 = test: Growth inhibition of human MOLT-4 cells assessed as cell growth at 0.01 uM incubated for 48 hrs by sulforhodamine B assay relative to control; settings: read-out: Activity
TK-10 = test: Growth inhibition of human TK-10 cells assessed as cell growth at 0.01 uM incubated for 48 hrs by sulforhodamine B assay relative to control; settings: read-out: Activity
HCT-15 [4] = test: Growth inhibition of human HCT-15 cells incubated for 48 hrs by sulforhodamine B assay
Outline: (§3)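 NCI60 panel at the NCI Developmental Therapeutics Program. Only compounds active in the 10 µM screen went to dose-response testing. GI50, the concentration giving 50% of maximal inhibition of proliferation, and TGI, the concentration giving total growth inhibition, were derived from the dose-response curves.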

OVCAR-4 = test: Growth inhibition of human OVCAR-4 cells assessed as cell growth at 1 uM incubated for 48 hrs by sulforhodamine B assay relative to control; settings: read-out: Activity
COLO 205 = test: Growth inhibition of human COLO 205 cells assessed as cell growth at 0.01 uM incubated for 48 hrs by sulforhodamine B assay relative to control; settings: read-out: Activity; outline: as §2
HCT-116 [5] = test: Growth inhibition of human HCT-116 cells assessed as cell growth at 0.1 uM incubated for 48 hrs by sulforhodamine B assay relative to control; settings: read-out: Activity
M14 [6] = test: Growth inhibition of human M14 cells assessed as cell growth at 100 uM incubated for 48 hrs by sulforhodamine B assay relative to control; settings: read-out: Activity
NCI/ADR-RES [7] = test: Growth inhibition of human NCI/ADR-RES cells assessed as cell growth at 0.1 uM incubated for 48 hrs by sulforhodamine B assay relative to control; settings: read-out: Activity
NCI/ADR-RES [8] = test: Growth inhibition of human NCI/ADR-RES cells assessed as cell growth at 0.01 uM incubated for 48 hrs by sulforhodamine B assay relative to control; settings: read-out: Activity
HCT-116 [9] = test: Growth inhibition of human HCT-116 cells assessed as cell growth at 0.01 uM incubated for 48 hrs by sulforhodamine B assay relative to control; settings: read-out: Activity
HCT-15 [10] = test: Growth inhibition of human HCT-15 cells assessed as cell growth at 0.1 uM incubated for 48 hrs by sulforhodamine B assay relative to control; settings: read-out: Activity
U-251 [11] = test: Growth inhibition of human U-251 cells assessed as cell growth at 0.1 uM incubated for 48 hrs by sulforhodamine B assay relative to control; settings: read-out: Activity
NCI-H522 [12] = test: Growth inhibition of human NCI-H522 cells assessed as cell growth at 0.1 uM incubated for 48 hrs by sulforhodamine B assay relative to control; settings: read-out: Activity
K562 = test: Growth inhibition of human K562 cells assessed as cell growth at 1 uM incubated for 48 hrs by sulforhodamine B assay relative to control; settings: read-out: Activity
SN12C = test: Growth inhibition of human SN12C cells assessed as cell growth at 100 uM incubated for 48 hrs by sulforhodamine B assay relative to control; settings: read-out: Activity
M14 [13] = test: Growth inhibition of human M14 cells incubated for 48 hrs by sulforhodamine B assay; outline: as §3
SK-MEL-5 [14] = test: Growth inhibition of human SK-MEL-5 cells assessed as cell growth at 1 uM incubated for 48 hrs by sulforhodamine B assay relative to control; settings: read-out: Activity
A549 [15] = test: Growth inhibition of human A549/ATCC cells assessed as cell growth at 0.1 uM incubated for 48 hrs by sulforhodamine B assay relative to control; settings: read-out: Activity; outline: as §2
CAKI-1 = test: Growth inhibition of human CAKI-1 cells incubated for 48 hrs by sulforhodamine B assay; settings: for CC50: read-out: LC50 (the source's name); outline: as §2
RXF 393 = test: Growth inhibition of human RXF 393 cells assessed as cell growth at 1 uM incubated for 48 hrs by sulforhodamine B assay relative to control; settings: read-out: Activity
OVCAR-3 = test: Growth inhibition of human OVCAR-3 cells assessed as cell growth at 0.1 uM incubated for 48 hrs by sulforhodamine B assay relative to control; settings: read-out: Activity
PC-3 = test: Growth inhibition of human PC-3 cells incubated for 48 hrs by sulforhodamine B assay; outline: as §1
RPMI-8226 [16] = test: Growth inhibition of human RPMI-8226 cells assessed as cell growth at 100 uM incubated for 48 hrs by sulforhodamine B assay relative to control; settings: read-out: Activity
SF-295 [17] = test: Growth inhibition of human SF-295 cells assessed as cell growth at 0.1 uM incubated for 48 hrs by sulforhodamine B assay relative to control; settings: read-out: Activity
SF-295 [18] = test: Growth inhibition of human SF-295 cells assessed as cell growth at 1 uM incubated for 48 hrs by sulforhodamine B assay relative to control; settings: read-out: Activity
MCF7 = test: Growth inhibition of human MCF7 cells assessed as cell growth at 0.01 uM incubated for 48 hrs by sulforhodamine B assay relative to control; settings: read-out: Activity
SR [19] = test: Growth inhibition of human SR cells assessed as cell growth at 100 uM incubated for 48 hrs by sulforhodamine B assay relative to control; settings: read-out: Activity
SK-MEL-5 [20] = test: Growth inhibition of human SK-MEL-5 cells assessed as cell growth at 100 uM incubated for 48 hrs by sulforhodamine B assay relative to control; settings: read-out: Activity
RPMI-8226 [21] = test: Growth inhibition of human RPMI-8226 cells assessed as cell growth at 0.1 uM incubated for 48 hrs by sulforhodamine B assay relative to control; settings: read-out: Activity
SNB-19 = test: Growth inhibition of human SNB-19 cells incubated for 48 hrs by sulforhodamine B assay; outline: as §1
NCI-H460 = test: Growth inhibition of human NCI-H460 cells assessed as cell growth at 100 uM incubated for 48 hrs by sulforhodamine B assay relative to control; settings: read-out: Activity
NCI-H522 [22] = test: Growth inhibition of human NCI-H522 cells assessed as cell growth at 0.01 uM incubated for 48 hrs by sulforhodamine B assay relative to control; settings: read-out: Activity

`Cc1cc(C)c(NC(=O)c2sc3nc4c(cc3c2N)CN(Cc2ccccc2)CC4)c(C)c1` showed a GI50 (U-251 [1]) of 4.35 µM, an LC50 (concentration killing 50% of cells) (U-251 [1]) of over 100 µM and a TGI (U-251 [1]) of 24.2 µM. The growth at 100 µM (A549 [2]) was 13%, the GI50 (SR [3]) was 1.83 µM and the LC50 (SR [3]) was over 100 µM. The TGI (SR [3]) was 10.7 µM, the growth at 0.01 µM (MOLT-4) was 99% and the growth at 0.01 µM (TK-10) was 103%. For the same compound, the GI50 (HCT-15 [4]) was 2.12 µM, the LC50 (HCT-15 [4]) was over 100 µM and the TGI (HCT-15 [4]) was over 100 µM. The growth at 1 µM (OVCAR-4) was 77%, the growth at 0.01 µM (COLO 205) was 94% and the growth at 0.1 µM (HCT-116 [5]) was 97%. For the same compound, the growth at 100 µM (M14 [6]) was -18%, the growth at 0.1 µM (NCI/ADR-RES [7]) was 100% and the growth at 0.01 µM (NCI/ADR-RES [8]) was 104%. It also gave a growth at 0.01 µM (HCT-116 [9]) of 93%, a growth at 0.1 µM (HCT-15 [10]) of 93% and a growth at 0.1 µM (U-251 [11]) of 96%. It also gave a growth at 0.1 µM (NCI-H522 [12]) of 97%, a growth at 1 µM (K562) of 47% and a growth at 100 µM (SN12C) of 12%. It also gave a GI50 (M14 [13]) of 2.89 µM, an LC50 (concentration killing 50% of cells) (M14 [13]) of over 100 µM and a TGI (M14 [13]) of 31.5 µM. For the same compound, the growth at 1 µM (SK-MEL-5 [14]) was 59%, the growth at 0.1 µM (A549 [15]) was 96% and the GI50 (CAKI-1) was 2.81 µM. For the same compound, the TGI (CAKI-1) was over 100 µM, the CC50 (CAKI-1) was over 100 µM and the growth at 1 µM (RXF 393) was 78%. For the same compound, the growth at 0.1 µM (OVCAR-3) was 105%, the GI50 (PC-3) was 3.13 µM and the TGI (PC-3) was over 100 µM. It also gave a CC50 (PC-3; read-out: LC50 (the source's name)) of over 100 µM, a growth at 100 µM (RPMI-8226 [16]) of -11% and a growth at 0.1 µM (SF-295 [17]) of 92%. For the same compound, the growth at 1 µM (SF-295 [18]) was 66%, the growth at 0.01 µM (MCF7) was 86% and the growth at 100 µM (SR [19]) was -16%. The growth at 100 µM (SK-MEL-5 [20]) was -49%, the growth at 0.1 µM (RPMI-8226 [21]) was 100% and the GI50 (SNB-19) was 7.21 µM. It also gave an LC50 (SNB-19) of over 100 µM, a TGI (SNB-19) of over 100 µM and a growth at 100 µM (NCI-H460) of -25%. It also gave a growth at 0.01 µM (NCI-H522 [22]) of 96%.
`Cc1ccc(NC(=O)c2sc3nc4c(cc3c2N)C(=O)CCC4)cc1C` was tested, and the GI50 (U-251 [1]) was 0.68 µM, the LC50 (concentration killing 50% of cells) (U-251 [1]) was over 100 µM and the TGI (U-251 [1]) was at least 100 µM. The growth at 100 µM (A549 [2]) was 13%, the GI50 (SR [3]) was 0.499 µM and the LC50 (SR [3]) was over 100 µM. For the same compound, the TGI (SR [3]) was 26.8 µM, the growth at 0.01 µM (MOLT-4) was 103% and the growth at 0.01 µM (TK-10) was 96%. The GI50 (HCT-15 [4]) was 0.486 µM, the LC50 (HCT-15 [4]) was over 100 µM and the TGI (HCT-15 [4]) was over 100 µM. For the same compound, the growth at 1 µM (OVCAR-4) was 42%, the growth at 0.01 µM (COLO 205) was 101% and the growth at 0.1 µM (HCT-116 [5]) was 90%. The growth at 100 µM (M14 [6]) was 4%, the growth at 0.1 µM (NCI/ADR-RES [7]) was 102% and the growth at 0.01 µM (NCI/ADR-RES [8]) was 100%. The growth at 0.01 µM (HCT-116 [9]) was 99%, the growth at 0.1 µM (HCT-15 [10]) was 90% and the growth at 0.1 µM (U-251 [11]) was 92%. The growth at 0.1 µM (NCI-H522 [12]) was 82%, the growth at 1 µM (K562) was 17% and the growth at 100 µM (SN12C) was 17%. It also gave a GI50 (M14 [13]) of 0.366 µM, an LC50 (concentration killing 50% of cells) (M14 [13]) of over 100 µM and a TGI (M14 [13]) of over 100 µM. For the same compound, the growth at 1 µM (SK-MEL-5 [14]) was 21%, the growth at 0.1 µM (A549 [15]) was 98% and the TGI (CAKI-1) was over 100 µM. The CC50 (CAKI-1) was over 100 µM, the growth at 1 µM (RXF 393) was -11% and the growth at 0.1 µM (OVCAR-3) was 101%. The growth at 100 µM (RPMI-8226 [16]) was -9%, the growth at 0.1 µM (SF-295 [17]) was 85% and the growth at 1 µM (SF-295 [18]) was 17%. The growth at 0.01 µM (MCF7) was 89%, the growth at 100 µM (SR [19]) was -14% and the growth at 100 µM (SK-MEL-5 [20]) was -57%. The growth at 0.1 µM (RPMI-8226 [21]) was 97%, the GI50 (SNB-19) was 0.558 µM and the LC50 (SNB-19) was over 100 µM. It also gave a TGI (SNB-19) of over 100 µM, a growth at 100 µM (NCI-H460) of -9% and a growth at 0.01 µM (NCI-H522 [22]) of 100%.
